Data from ChEMBL document CHEMBL1148529, “Isatin compounds as noncovalent SARS coronavirus 3C-like protease inhibitors” (J Med Chem, 2006).

Assays:
[1] = molecular target: Replicase polyprotein 1a (Severe acute respiratory syndrome-related coronavirus) (UniProt P0C6U8); assay: Inhibition of SARS CoV 3C-like protease at 100 uM
[2] = molecular target: T1, Human rhinovirus A protease (Human rhinovirus sp., UniProt Q4U254); assay: Inhibition of human rhinovirus 14 3C protease; design: species or system rhinovirus B14
T1 sequence (Q4U254 whole entry): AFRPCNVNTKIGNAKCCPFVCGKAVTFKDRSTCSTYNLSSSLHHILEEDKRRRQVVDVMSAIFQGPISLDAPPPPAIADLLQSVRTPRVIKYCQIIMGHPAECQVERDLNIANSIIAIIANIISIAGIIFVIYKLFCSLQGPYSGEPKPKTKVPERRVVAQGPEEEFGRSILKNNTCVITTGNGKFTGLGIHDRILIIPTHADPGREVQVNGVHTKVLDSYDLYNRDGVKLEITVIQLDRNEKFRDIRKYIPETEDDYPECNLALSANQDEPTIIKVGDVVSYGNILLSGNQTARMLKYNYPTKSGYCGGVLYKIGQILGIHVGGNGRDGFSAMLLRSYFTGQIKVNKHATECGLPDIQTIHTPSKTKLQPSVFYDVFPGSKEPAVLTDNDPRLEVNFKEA

[3] = molecular target: Chymotrypsinogen B (Homo sapiens, UniProt P17538); assay: Inhibition of chymotrypsin
In short: (§1)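 HPLC-based activity assay with substrate S0120 at 400 µM. Enzyme levels: papain 4.5 µM, chymotrypsin 0.45 µM, trypsin 0.23 µM. IC50 determined from HPLC measurements.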

[4] = molecular target: T2, Papain (Carica papaya, UniProt P00784); assay: Inhibition of papain; in short: as §1
T2 sequence (P00784 whole entry): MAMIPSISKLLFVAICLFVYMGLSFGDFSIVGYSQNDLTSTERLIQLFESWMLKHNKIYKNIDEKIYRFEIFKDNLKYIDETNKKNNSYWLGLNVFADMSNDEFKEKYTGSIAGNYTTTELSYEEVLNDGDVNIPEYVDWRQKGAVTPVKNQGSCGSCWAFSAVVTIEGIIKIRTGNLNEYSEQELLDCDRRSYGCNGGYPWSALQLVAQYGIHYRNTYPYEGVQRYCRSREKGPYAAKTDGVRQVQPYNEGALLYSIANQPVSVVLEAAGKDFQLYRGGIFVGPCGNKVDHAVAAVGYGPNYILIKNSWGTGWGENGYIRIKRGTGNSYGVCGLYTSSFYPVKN

[5] = molecular target: Trypsin (Homo sapiens, UniProt P07477+P07478+P35030); assay: Inhibition of trypsin; assay type: protein assay; in short: as §1
[6] = molecular target: Replicase polyprotein 1a (Severe acute respiratory syndrome-related coronavirus, UniProt P0C6U8); assay: Inhibition of SARS CoV 3C-like protease

Chymotrypsinogen B, sequence (P17538 34-164 limits assumed, other chains not shown): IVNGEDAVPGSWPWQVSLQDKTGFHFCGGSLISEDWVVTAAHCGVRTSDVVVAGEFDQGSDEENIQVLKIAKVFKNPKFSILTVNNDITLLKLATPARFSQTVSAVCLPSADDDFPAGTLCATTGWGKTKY
Chymotrypsinogen B, sequence (P17538 167-263 limits assumed, other chains not shown): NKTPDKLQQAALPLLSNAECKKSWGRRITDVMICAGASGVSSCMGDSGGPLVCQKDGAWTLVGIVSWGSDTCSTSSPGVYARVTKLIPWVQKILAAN

SMILES | inhibition [1] | further results
NC(=O)c1ccc2c(c1)C(=O)C(=O)N2 | < 25% | 
COC(=O)c1ccc2c(c1)C(=O)C(=O)N2C | < 25% | 
O=C(O)c1ccc2c(c1)C(=O)C(=O)N2Cc1ccccc1 | < 25% | 
NC(=O)c1ccc2c(c1)C(=O)C(=O)N2Cc1ccc2ccccc2c1 |  | IC50 [2]: 0.004 µM; IC50 [3]: 34 µM; IC50 [4]: 11 µM; IC50 [5]: 352 µM
O=C1Nc2ccc(C(=O)O)cc2C1=O | < 25% | 
NC(=O)c1ccc2c(c1)C(=O)C(=O)N2Cc1ccccc1 |  | IC50 [6]: 12.5 µM
O=C(O)c1ccc2c(c1)C(=O)C(=O)N2Cc1ccc2ccccc2c1 | 46% | 
CCCN1C(=O)C(=O)c2cc(C(=O)O)ccc21 | < 25% | 
O=C1C(=O)N(Cc2ccccc2)c2ccc(I)cc21 |  | IC50 [6]: 50 µM; Ki [6]: 50 µM
COC(=O)c1ccc2c(c1)C(=O)C(=O)N2Cc1ccccc1 | < 25% | 
COC(=O)c1ccc2c(c1)C(=O)C(=O)N2Cc1ccc2ccccc2c1 | < 25% | 
CCCN1C(=O)C(=O)c2cc(C(=O)OC)ccc21 | < 25% | 
CCCCN1C(=O)C(=O)c2cc(C(=O)O)ccc21 | < 25% | 
CN1C(=O)C(=O)c2cc(C(=O)O)ccc21 | < 25% | 
CN1C(=O)C(=O)c2cc(I)ccc21 | < 25% | 
CCCN1C(=O)C(=O)c2cc(I)ccc21 | 25% | 
O=C1Nc2ccc(I)cc2C1=O | < 25% | 
CCCCN1C(=O)C(=O)c2cc(C(=O)OC)ccc21 | < 25% | 
CN1C(=O)C(=O)c2cc(C(N)=O)ccc21 |  | IC50 [6]: 71 µM; Ki [6]: 71 µM
